Results gathered from unrelated publications.
Lines come from different studies, so protocols differ.
Target: Calcium/calmodulin-dependent protein kinase kinase 1 (CAMKK1, Homo sapiens, UniProt Q8N5S9)

| SMILES | read-out | mode | method | tested at | endpoint | value |
| --- | --- | --- | --- | --- | --- | --- |
| Cn1cc(-c2cccc(N3CCc4c(sc5c4CC(C)(C)C5)C3=O)c2CO)cc(Nc2ccncn2)c1=O | enzyme activity | inhibitor | – | 1 µM | inhibition | 4% |
| Nc1ncc(-c2nc(N3CCOCC3)nc(N3CCOCC3)n2)c(C(F)F)n1 | binding | – | competition with immobilised ligand | 10 µM | remaining binding | 70% |
| O=c1[nH]c2ccccc2n1C1CCN(Cc2ccc(-c3[nH]c4cc5ncnc5cc4nc3-c3ccccc3)cc2)CC1 | cell-free assay | – | – | 0.5 µM | remaining signal | 117% |
| Cn1cncc1[C@](O)(COc1ccc(C#N)cc1-c1ccc(OC(F)(F)F)cc1)c1ccc(C#N)cc1 | cell-free assay | – | competition with immobilised ligand | 1 µM | remaining binding | 77% |
| CC(C)(C)c1cc(C=C(C#N)C#N)cc(Br)c1O | enzyme activity | inhibitor | – | 0.5 µM | remaining activity | 120% |
| COc1ncccc1-c1cnn2ccc(N3CCN(C(=O)OC(C)C)CC3)nc12 | binding | – | competition with immobilised ligand | 1 µM | remaining binding | 77% |
| N#CC1(c2ccccn2)CCN(Cc2cc(C(=O)O)c(=O)n3ccccc23)CC1 | cell-free assay | – | competition with immobilised ligand | 1 µM | remaining binding | 100% |
| Cc1nn(C)cc1-c1nc2c(N3CCN(Cc4ccc(Cl)cc4)CC3)c(Cl)cnc2[nH]1 | binding | – | competition with immobilised ligand | 1 µM | remaining binding | 100% |
